Variants at the floor of the assay were thinned out.
B1: tRNA (parent)
chain: GUUCCGUUGGCGUAAUGGUAACGCGUCUCCCUCCUAAGGAGAAGACUGCGGGUUCGAGUCCCGUACGGAACG

Variants of: B1
Test: yeast fitness relative to wild type (ratio to wild type); higher = fitter; tRNA-Arg(CCU), competitive growth, 37 C, YPD
How it was run: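 For this measurement, the tRNA-Arg(CCU) gene was varied by chemical synthesis at a 3% per-site mutation rate across 69 sites, and each variant was placed at the native genomic locus in Saccharomyces cerevisiae. The pooled strains went through a 24-hour competition in YPD at 37°C in six parallel replicates, with amplicons from start and end populations read by 100-nucleotide paired-end sequencing. Darwinian fitness relative to wild type followed from the change in each genotype's frequency. Genotypes needed ≥ 100 starting reads, and estimates < 0.5 were set to 0.5.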

Row | Variant | yeast fitness
1 | C11A U19G C49A | ≤ 0.5
2 | G10C A14U U19A C22U | 0.505
3 | A43G A57U | 0.623
4 | U13G G44A C46U A69C | 0.646
5 | A21C C24U C29U A36C | ≤ 0.5
6 | U7G C27G U28G U59C | ≤ 0.5
7 | C30U G50C A70G | ≤ 0.5
8 | G12A C30U U47A U54C | ≤ 0.5
9 | A14G C22G A70C | 0.637
10 | C4A G17A C61A | 0.534
11 | G18A C31A G56C A65C | ≤ 0.5
12 | U3C A43C C61U | 0.707
13 | U3C A43C C61A | 0.612
14 | A15C A20G | 0.78
15 | G10C A14U U19A C22U U47C | ≤ 0.5
16 | G12A A40G C46A C61U | ≤ 0.5
17 | A20C C62U A65G | 0.593
18 | A14G C34G A43C A70G | ≤ 0.5
19 | U13G C49A C55U C60U C61U | ≤ 0.5
20 | A36G A45C | 1.01
21 | U19C A43C | 0.907
22 | C5G G10A C11G U16G C33G A65G | ≤ 0.5
23 | A37G G44C A57U G63C | ≤ 0.5
24 | A21C G23U U59G | ≤ 0.5

Row | Variant | yeast fitness
25 | U32A C34A A65C | 0.523
26 | C4U C31U C61U G68C | ≤ 0.5
27 | U7A G23A C24U U35A C60A A69C | 0.706
28 | A42G U47G | 0.771
29 | A21U U26A A70C | ≤ 0.5
30 | C11U G41C C60G | 0.647
31 | A42U C60U | 0.769
32 | G25A C61U | 0.971
33 | U3A C29G G52A C66G | ≤ 0.5
34 | C4U U47A | 0.86
35 | A14U U16A C22U C24A | ≤ 0.5
36 | C24G C27U G52C | 0.566
37 | C4G U7A U19C A20C U53C | ≤ 0.5
38 | C11U C31G C49G C62U G67C | ≤ 0.5
39 | G25A G56A | 0.919
40 | C11U G17U A40U A42U C49G G51A C66A G68C | ≤ 0.5
41 | C5U U16C A69C | 0.671
42 | U26C A37G A69U | 0.665
43 | G25A C27G | 0.78
44 | C4G C5U G25C G68A | ≤ 0.5
45 | C46U C60A A70U | 0.585
46 | U3C A37C A70G | 0.555
47 | U8G G12A A21C U26C C60U | ≤ 0.5
48 | G18A G48C C49A U53A G56A G58C | ≤ 0.5

Row | Variant | yeast fitness
49 | A21U C33U A43U C49G G50C C61U C66U | ≤ 0.5
50 | C49G C60A | 0.696
51 | A14U A15U C27A C29G G44C C66A A70G | ≤ 0.5
52 | U7G C27U C33U | ≤ 0.5
53 | U2C G9C C24U U26G | ≤ 0.5
54 | U7A A36U C55U A65U | 0.555
55 | G39C A42C A45C A70C | ≤ 0.5
56 | A42C C49A G67C | ≤ 0.5
57 | G12C A65U G68U | 0.653
58 | C30A G39C A57G | ≤ 0.5
59 | U35A G68U | 0.6
60 | A20G C33U C49G G50C | ≤ 0.5
61 | U2C C61G | 0.553
62 | U13C C22A C29U | ≤ 0.5
63 | U19A G44C | 0.971
64 | C46G U54C | 0.697
65 | C11G C22A C31U A42G | 0.659
66 | C5G A15G U28C A45C | ≤ 0.5
67 | G9C A15G C27A C31G C61U | ≤ 0.5
68 | C46U A69G | 0.894
69 | C33U A43G U47C | 0.563
70 | C11G A20U G56A C60U | 0.678
71 | C24U C31G A65U | 0.508
72 | G51A G67U | 0.709

Row | Variant | yeast fitness
73 | C29A U32C | 0.618
74 | C27U C66A | 0.701
75 | A14G G18C C29G G56C | ≤ 0.5
76 | C4A C61U G68A | 0.541
77 | U3A G41A A69U | 0.617
78 | C4U C24U U28C C30A | 0.636
79 | C24G C30U C34U C55A | ≤ 0.5
80 | C11U C31G A45C | ≤ 0.5
81 | U13G C31A A57U | ≤ 0.5
82 | C11U C27A G50A A69U | ≤ 0.5
83 | C27G C33A A65U | ≤ 0.5
84 | U26G A45G C46U U53G C66U A69U | 0.582
85 | A14U G23A A36G | ≤ 0.5
86 | G6C C30U C46A G67C | ≤ 0.5
87 | U32A G48A | 0.673
88 | C24U C61U | 0.881
89 | U7A G10C C30G C34U | ≤ 0.5
90 | A43C C66A | 0.699
91 | G12C A20U C22G G50A C61A | 0.567
92 | G51C U54C A57G | ≤ 0.5
93 | G6A C30U | 0.742
94 | C31G A40G A45C U53A A70U | ≤ 0.5
95 | U3G G25A A45U C62A | ≤ 0.5
96 | U13G C24G | 0.539

Row | Variant | yeast fitness
97 | C24U C30U G63A | 0.502
98 | C5U C24U C46G A65C | 0.537
99 | G10A C29A C34G A43C | 0.68
100 | C34U C55U G63C | ≤ 0.5
101 | A15C G41C C46A | ≤ 0.5
102 | C31G G41C G50C C60U A69C | ≤ 0.5
103 | C34G A37C G58C | ≤ 0.5
104 | U19C U64A | 0.898
105 | U7A C22G A57U | ≤ 0.5
106 | G12A A36G C49G | ≤ 0.5
107 | A21G U28C A65G | 0.779
108 | C62A | 0.72
109 | G38A G44C | 0.712
110 | G23A C30G A65U | ≤ 0.5
111 | G6C C11G A14U A20G C22U G44A C55A | ≤ 0.5
112 | G25A C49U A65U | 0.849
113 | U2C A14G | 0.863
114 | C34U U54C A69U | ≤ 0.5
115 | C29G U35A G68C | ≤ 0.5
116 | U13A C30A | 1.11
117 | C11G A15G A45C C46A A65C | ≤ 0.5
118 | G23C C24A C49A U54C | 0.655
119 | C4U A20U C29G C49G G63C | ≤ 0.5
120 | C11U C31G C46A | 0.629

Row | Variant | yeast fitness
121 | G58A A65G | 0.965
122 | G9C U13C U47G | ≤ 0.5
123 | C5G U16A G44A C46U A69C | ≤ 0.5
124 | G51A A69U A70G | 0.543
125 | C4U G39C C49U | 0.62
126 | C5G C22G C55G A70U | ≤ 0.5
127 | U26C A36U A40U | 0.603
128 | U7A A20G C46G | 0.507
129 | U3G A20C A65U | 0.589
130 | U3A C31G C66U | 0.641
131 | U3A G51A A65G A69C | 0.544
132 | A14U G23A U28A C30A | ≤ 0.5
133 | U8G U26A | 0.605
134 | A40U A42C C55U | ≤ 0.5
135 | C46U U64A | 1.03
136 | U2C G10C C11U C34A A37C | 0.609
137 | A14U A15U C49A G51C U59A | ≤ 0.5
138 | C34A C66A | 0.509
139 | G6A G38C U54A A65C | ≤ 0.5
140 | G25A C31U C66U | 0.761
141 | A43G A65G | 1.08
142 | C4G G17A C66U | 0.596
143 | U3C G6C | 0.753
144 | U8C C49A | 0.704

Row | Variant | yeast fitness
145 | U3A C5G A21U | 0.539
146 | A15C G51C | 0.504
147 | U16C C27G C33A G38C A42G | 0.884
148 | U3A A45G | 1
149 | C11U A45G C46G U47A C62G A65C | 0.533
150 | C24U C66U | 0.794
151 | G9A G58U A70G | 0.984
152 | A21G C31U U35C C61U C66U | ≤ 0.5
153 | U7G G23U C27G U28G C60A | ≤ 0.5
154 | C4U U47C C66U | 0.766
155 | U13C C55U | 0.837
156 | A15G A45C | 0.796
157 | A21C A70U | 0.894
158 | A42G G50C A69C | ≤ 0.5
159 | A43G A57U G58A | 0.531
160 | C4A G12C U13G C30U G58C | ≤ 0.5
161 | U3G C30G C62U | ≤ 0.5
162 | A20U G48A C61A A65C | ≤ 0.5
163 | U13G C22U U28C C31A | ≤ 0.5
164 | U64G G68A | 0.678
165 | A37C A65G G68U | 0.801
166 | U26G A37C A42G G44C A45G | ≤ 0.5
167 | G9C U16G A65U | ≤ 0.5
